Laboratory results: ChEMBL document CHEMBL2311390, “Synthesis and preliminary evaluation of pharmacological properties of some piperazine derivatives of xanthone” (Bioorg Med Chem, 2013)

Key:
Rattus norvegicus [1] = assay: Hypotensive activity in normotensive Wistar rat assessed as reduction of diastolic blood pressure at 0.625 mg/kg, iv after 5 mins; assay type: functional, Artery
Procedure, shortened: (§1)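 Male normotensive Wistar rats were anaesthetised with thiopental 75 mg/kg ip. The right carotid artery was cannulated with heparinised saline for pressure recording. After 5 min of stabilisation, compound was injected into the tail vein at 1 mL/kg. Systolic and diastolic pressure were followed up to 60 min. Data are means ± SEM of 5–6 rats, analysed by one-way ANOVA.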

Rattus norvegicus [2] = assay: Cardiotoxicity in Wistar rat assessed as hear beats per min at 2.5 mg/kg, iv after 15 mins by ECG analysis; assay type: toxicity, organism-based; design: dose 2.5 mg/kg, route intravenous; details: in vivo, 0.25 h
Procedure, shortened: (§2)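 Male normotensive Wistar rats (170–350 g, groups of six) were anaesthetised. Compound was given iv at 1 mL/kg. ECG was recorded just before dosing and at 1, 5 and 15 min after, and PQ, QRS and QT intervals and heart rate were read. Groups were compared by one-way ANOVA.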

Rattus norvegicus [3] = assay: Antiarrhythmic activity in iv dosed Wistar rat adrenaline-induced arrhythmia model assessed as reduction of heart-rhythm disturbance administered 15 mins adrenaline-challenge; assay type: functional; details: 0.25 h
Procedure, shortened: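 Anaesthetised male Wistar rats (thiopental 75 mg/kg ip). Test compound iv at 1 mL/kg, given 15 min before adrenaline 20 µg/kg iv. Activity means no premature beats and inhibition of arrhythmia, judged against a control group. There were three dose groups of six rats. ED50 with confidence limits was calculated by the Litchfield–Wilcoxon method.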

Rattus norvegicus [4] = assay: Cardiotoxicity in Wistar rat assessed as QRS interval at 2.5 mg/kg, iv after 5 mins by ECG analysis; assay type: toxicity, organism-based; design: dose 2.5 mg/kg, route intravenous; details: in vivo; procedure, shortened: as §2
Rattus norvegicus [5] = assay: Cardiotoxicity in Wistar rat assessed as PQ interval at 2.5 mg/kg, iv after 10 mins by ECG analysis; assay type: toxicity, organism-based; design: dose 2.5 mg/kg, route intravenous; details: in vivo
Rattus norvegicus [6] = assay: Hypotensive activity in normotensive Wistar rat assessed as reduction of systolic blood pressure at 0.625 mg/kg, iv after 30 mins; assay type: functional, Artery
Procedure, shortened: (§3)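 Male normotensive Wistar rats (170–350 g) anaesthetised with thiopental 75 mg/kg ip; right carotid artery cannulated with heparinised saline-filled polyethylene tubing for pressure recording. After a 5 min stabilisation, compound given into the caudal vein at 1 mL/kg. Systolic pressure is recorded at 0, 5, 10, 20, 30 and 60 min, and the data are reported as mean ± SEM of five to six animals, with one-way ANOVA.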

Rattus norvegicus [7] = assay: Cardiotoxicity in Wistar rat assessed as QT interval at 2.5 mg/kg, iv after 5 mins by ECG analysis; assay type: toxicity, organism-based; design: dose 2.5 mg/kg, route intravenous; details: in vivo; procedure, shortened: as §2
Rattus norvegicus [8] = assay: Hypotensive activity in normotensive Wistar rat assessed as reduction of systolic blood pressure at 0.31 mg/kg, iv after 30 mins; assay type: functional, Artery; procedure, shortened: as §3
Rattus norvegicus [9] = assay: Cardiotoxicity in Wistar rat assessed as PQ interval at 2.5 mg/kg, iv after 5 mins by ECG analysis; assay type: toxicity, organism-based; design: dose 2.5 mg/kg, route intravenous; details: in vivo; procedure, shortened: as §2
Rattus norvegicus [10] = assay: Cardiotoxicity in Wistar rat assessed as QRS interval at 2.5 mg/kg, iv after 10 mins by ECG analysis; assay type: toxicity, organism-based; design: dose 2.5 mg/kg, route intravenous; details: in vivo
Rattus norvegicus [11] = assay: Cardiotoxicity in Wistar rat assessed as QT interval at 2.5 mg/kg, iv after 10 mins by ECG analysis; assay type: toxicity, organism-based; design: dose 2.5 mg/kg, route intravenous; details: in vivo
Rattus norvegicus [12] = assay: Cardiotoxicity in Wistar rat assessed as QRS interval at 2.5 mg/kg, iv after 15 mins by ECG analysis; assay type: toxicity, organism-based; design: dose 2.5 mg/kg, route intravenous; details: in vivo, 0.25 h; procedure, shortened: as §2
Rattus norvegicus [13] = assay: Cardiotoxicity in Wistar rat assessed as QT interval at 2.5 mg/kg, iv after 15 mins by ECG analysis; assay type: toxicity, organism-based; design: dose 2.5 mg/kg, route intravenous; details: in vivo, 0.25 h; procedure, shortened: as §2
Rattus norvegicus [14] = assay: Hypotensive activity in normotensive Wistar rat assessed as reduction of diastolic blood pressure at 0.31 mg/kg, iv after 5 mins; assay type: functional, Artery; procedure, shortened: as §1
Rattus norvegicus [15] = assay: Cardiotoxicity in Wistar rat assessed as hear beats per min at 2.5 mg/kg, iv after 5 mins by ECG analysis; assay type: toxicity, organism-based; design: dose 2.5 mg/kg, route intravenous; details: in vivo; procedure, shortened: as §2
Rattus norvegicus [16] = assay: Cardiotoxicity in Wistar rat assessed as hear beats per min at 2.5 mg/kg, iv after 10 mins by ECG analysis; assay type: toxicity, organism-based; design: dose 2.5 mg/kg, route intravenous; details: in vivo
Rattus norvegicus [17] = assay: Cardiotoxicity in Wistar rat assessed as PQ interval at 2.5 mg/kg, iv after 15 mins by ECG analysis; assay type: toxicity, organism-based; design: dose 2.5 mg/kg, route intravenous; details: in vivo, 0.25 h; procedure, shortened: as §2
[18] = Displacement of [3H]CGP-12177 from beta1-adrenergic receptor in rat cerebral cortex by liquid scintillation counting; assay type: tissue-based
Procedure, shortened: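 Rat cerebral cortex was homogenised in ice-cold 50 mM Tris-HCl pH 7.6 and spun at 20,000 g for 20 min at 0–4 °C, then washed once. Radioligands: [3H]prazosin 0.2 nM for α1, [3H]clonidine 2 nM for α2, [3H]CGP-12177 0.2 nM for β1. Test compounds were run at 7–8 concentrations from 10^-11 to 10^-4 M. Nonspecific binding was defined with phentolamine (α1), clonidine (α2) or propranolol (β1). Counting was by liquid scintillation, in duplicate. Ki was derived by Cheng–Prusoff from 2–3 experiments.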

Rattus norvegicus [19] = assay: Hypotensive activity in normotensive Wistar rat assessed as reduction of systolic blood pressure at 1.25 mg/kg, iv after 30 mins; assay type: functional, Artery; procedure, shortened: as §3

Row | Structure (SMILES) | Activity (Rattus norvegicus [1]) | Activity (Rattus norvegicus [2]) | ED50 (Rattus norvegicus [3]) | Activity (Rattus norvegicus [4]) | Activity (Rattus norvegicus [5]) | Activity (Rattus norvegicus [6]) | Activity (Rattus norvegicus [7]) | Activity (Rattus norvegicus [8]) | Activity (Rattus norvegicus [9]) | Activity (Rattus norvegicus [10]) | Activity (Rattus norvegicus [11]) | Activity (Rattus norvegicus [12]) | Activity (Rattus norvegicus [13]) | Activity (Rattus norvegicus [14]) | Activity (Rattus norvegicus [15]) | Activity (Rattus norvegicus [16]) | Activity (Rattus norvegicus [17]) | Ki [18] | Activity (Rattus norvegicus [19])
1 | COc1ccccc1N1CCN(CCCOc2cccc3c(=O)c4ccccc4oc23)CC1.Cl | 101 mmHg | 295.7 bpm | 0.69 mg/kg | 20.4 ms | 43.2 ms | 129.5 mmHg | 70 ms | 119.5 mmHg | 43 ms | 20.6 ms | 69.8 ms | 20.3 ms | 71.8 ms | 107.2 mmHg | 314.4 bpm | 306.7 bpm | 43.5 ms | 3.2 µM | –
2 | COc1ccccc1N1CCN(CC(COc2cccc3c(=O)c4ccccc4oc23)OC(C)=O)CC1.Cl (racemic) | 95.6 mmHg | 366.3 bpm | 0.87 mg/kg | 19 ms | 48 ms | 120.6 mmHg | 61.8 ms | – | 48 ms | 19 ms | 60 ms | 19 ms | 60 ms | – | 375 bpm | 369 bpm | 48 ms | 11.2 µM | 117.6 mmHg
3 | COc1ccccc1N1CCN(CC(O)COc2cccc3c(=O)c4ccccc4oc23)CC1.Cl (racemic) | – | 303.3 bpm | 0.88 mg/kg | 19.6 ms | 43.3 ms | – | 69.7 ms | 118.6 mmHg | 44.3 ms | 19.8 ms | 68.2 ms | 20.2 ms | 68.4 ms | 102.8 mmHg | 341.2 bpm | 315.2 bpm | 42.8 ms | 7.6 µM | –
